Values after ≈ are worked out from the molar mass of the structure shown.
Tests used:
Format in all cases: functional
[1] = tested on: Staphylococcus aureus; test: Antimicrobial activity against Staphylococcus aureus ATCC 6538
How it was run: (§1)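 Bacteria were subcultured on blood agar for 24 h at 37 °C, then tested by broth microdilution in cation-adjusted Mueller-Hinton broth. Compounds were in DMSO and given as twofold serial dilutions from 1024 down to 1, with a final inoculum of 10^5 CFU/mL. Plates were incubated 48 h at 35 °C. MIC was the lowest concentration preventing visible growth. Growth control was drug-free inoculated broth.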

[2] = tested on: Escherichia coli; test: Antimicrobial activity against Escherichia coli ATCC 25922; how it was run: as §1
[3] = tested on: Candida albicans; test: Antimicrobial activity against Candida albicans ATCC 10231
How it was run: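 Yeast was subcultured on Sabouraud dextrose agar for 24 h at 35 °C. It was then tested by NCCLS M27-A broth microdilution in RPMI 1640 buffered with MOPS, pH 7.0. DMSO solutions were diluted twofold from 1024 […]. Final inoculum was 0.5×10^3–2.5×10^3 CFU/mL, read after 48 h at 35 °C. MIC was the lowest concentration visibly inhibiting growth.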

SMILES	MIC [1] [µg/mL]	MIC [2] [µg/mL]	MIC [3] [µg/mL]
Cc1cc(C)c(C/C(=N/NC(N)=O)c2cc3ccccc3o2)c(C)c1	128 (≈ 382 µM)	64 (≈ 191 µM)	64 (≈ 191 µM)
Cc1cc(C)c(CC(O)c2cc3ccccc3o2)c(C)c1 (stereo unspecified)	128 (≈ 457 µM)	128 (≈ 457 µM)	64 (≈ 228 µM)
Cc1cc(C)c(CC(=O)CSC#N)c(C)c1	256 (≈ 1100 µM)	256 (≈ 1100 µM)	32 (≈ 137 µM)
Cc1cc(C)c(C/C(=N\OC(=O)Cc2ccccc2)c2cc3ccccc3o2)c(C)c1	256 (≈ 622 µM)	128 (≈ 311 µM)	128 (≈ 311 µM)
Cc1cc(C)c(CC(O)CCl)c(C)c1 (stereo unspecified)	128 (≈ 602 µM)	64 (≈ 301 µM)	32 (≈ 150 µM)
Cc1cc(C)c(C/C(=N/OCC(=O)NN)c2cc3ccccc3o2)c(C)c1	256 (≈ 701 µM)	64 (≈ 175 µM)	32 (≈ 87.6 µM)
C[C@@H](O)[C@H]1C(=O)N2C(C(=O)O)=C(S[C@@H]3CN[C@H](C(=O)N(C)C)C3)[C@H](C)[C@H]12 [MEROPENEM]	1 (≈ 2.61 µM)	0.125 (≈ 0.326 µM)	
Cc1cc(C)c(C/C(=N/O)c2cc3ccccc3o2)c(C)c1	128 (≈ 436 µM)	128 (≈ 436 µM)	128 (≈ 436 µM)
Cc1cc(C)c(C/C(=N\OC(=O)c2ccccc2)c2cc3ccccc3o2)c(C)c1	4 (≈ 10.1 µM)	32 (≈ 80.5 µM)	64 (≈ 161 µM)
Cc1cc(C)c(CC(=O)CCl)c(C)c1	16 (≈ 75.9 µM)	64 (≈ 304 µM)	16 (≈ 75.9 µM)
OC(Cn1cncn1)(Cn1cncn1)c1ccc(F)cc1F [FLUCONAZOLE]			0.25 (≈ 0.816 µM)
CO/N=C(\Cc1c(C)cc(C)cc1C)c1cc2ccccc2o1	256 (≈ 833 µM)	128 (≈ 416 µM)	64 (≈ 208 µM)
CCOC(=O)CO/N=C(\Cc1c(C)cc(C)cc1C)c1cc2ccccc2o1	256 (≈ 675 µM)	256 (≈ 675 µM)	256 (≈ 675 µM)

From ChEMBL document CHEMBL1149769, “Synthesis and antimicrobial activity of some novel derivatives of benzofuran: part 2. The synthesis and antimicrobial activity of some novel 1-(1-benzofuran-2-yl)-2-mesitylethanone derivatives” (2008)
